Data: ChEMBL document CHEMBL1629526, “4-[1-(Substituted aryl/alkyl carbonyl)-benzoimidazol-2-yl]-benzenesulfonic acids: synthesis, antimicrobial activity, QSAR studies, and antiviral evaluation” (Eur J Med Chem, 2010)

How the values were obtained:
[1] = test system: Staphylococcus aureus; experiment: Antimicrobial activity against Staphylococcus aureus after 24 hrs by tube dilution method; type: functional
[2] = test system: Bacillus subtilis; experiment: Antimicrobial activity against Bacillus subtilis after 24 hrs by tube dilution method; type: functional
How it was run: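 Serial dilutions in double-strength nutrient broth (I.P.) with ciprofloxacin as reference, tube dilution, incubated 37 °C for 24 h. MIC is the lowest concentration that inhibited growth.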

[3] = test system: Escherichia coli; experiment: Antimicrobial activity against Escherichia coli after 24 hrs by tube dilution method; type: functional
[4] = test system: Candida albicans; experiment: Antimicrobial activity against Candida albicans after 48 hrs by tube dilution method; type: functional
[5] = test system: Aspergillus niger; experiment: Antimicrobial activity against Aspergillus niger after 7 days by tube dilution method; type: functional; settings: 168 h
[6] = Cytotoxicity against cat CRFK cells assessed as cell viability by MTS assay; type: cell-based, Felis catus
How it was run: (§1)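 Uninfected cultures were run in parallel with the antiviral assays. Viability was read by colorimetric formazan MTS assay.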

[7] = test system: Felid alphaherpesvirus 1; experiment: Antiviral activity against Feline herpesvirus 1 infected in cat CRFK cells assessed as inhibition of virus induced cytopathicity after 2 to 4 days by MTS assay; type: functional, organism-based; settings: Felid alphaherpesvirus 1, CRFK
[8] = test system: Feline coronavirus; experiment: Antiviral activity against Feline coronavirus infected in cat CRFK cells assessed as inhibition of virus induced cytopathicity after 2 to 4 days by MTS assay; type: functional, organism-based; settings: Alphacoronavirus 1, CRFK
[9] = Cytotoxicity against human HEL cells assessed as altered cell morphology; type: cell-based
How it was run: (§2)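 Uninfected cell cultures run alongside the antiviral assays, exposed to serial compound dilutions and incubated at 37 °C for 2–4 days. Toxicity was scored microscopically and reported as the minimum cytotoxic concentration (MCC), the lowest concentration causing a detectable change in normal cell morphology.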

[10] = test system: Human alphaherpesvirus 1; experiment: Antiviral activity against Herpes simplex virus 1 KOS infected in HEL cells assessed as inhibition of virus induced cytopathicity after 2 to 4 days by MTS assay; type: functional, organism-based; settings: Human alphaherpesvirus 1, KOS
[11] = test system: Human alphaherpesvirus 2; experiment: Antiviral activity against Herpes simplex virus 2 G infected in HEL cells assessed as inhibition of virus induced cytopathicity after 2 to 4 days by MTS assay; type: functional, organism-based; settings: Human alphaherpesvirus 2, strain G
[12] = test system: Vaccinia virus; experiment: Antiviral activity against Vaccinia virus infected in HEL cells assessed as inhibition of virus induced cytopathicity after 2 to 4 days by MTS assay; type: functional, organism-based; settings: Orthopoxvirus vaccinia
[13] = test system: Vesicular stomatitis virus; experiment: Antiviral activity against Vesicular stomatitis virus infected in HEL cells assessed as inhibition of virus induced cytopathicity after 2 to 4 days by MTS assay; type: functional, organism-based
[14] = test system: Human alphaherpesvirus 1; experiment: Antiviral activity against thymidine kinase deficient acyclovir-resistant Herpes simplex virus 1 KOS infected in HEL cells assessed as inhibition of virus induced cytopathicity after 2 to 4 days by MTS assay; type: functional, organism-based; settings: Human alphaherpesvirus 1, KOS
[15] = test system: HeLa; experiment: Cytotoxicity against human HeLa cells assessed as cell viability by MTS assay; type: cell-based; settings: hela; how it was run: as §1
[16] = Cytotoxicity against human HeLa cells assessed as altered cell morphology; type: cell-based; how it was run: as §2
[17] = test system: Vesicular stomatitis virus; experiment: Antiviral activity against Vesicular stomatitis virus infected in human HeLa cells assessed as inhibition of virus induced cytopathicity by visual scoring of CPE; type: functional, organism-based
[18] = test system: Vesicular stomatitis virus; experiment: Antiviral activity against Vesicular stomatitis virus infected in human HeLa cells assessed as inhibition of virus induced cytopathicity after 2 to 4 days by MTS assay; type: functional, organism-based
[19] = test system: Coxsackievirus B4; experiment: Antiviral activity against coxsackievirus B4 infected in human HeLa cells assessed as inhibition of virus induced cytopathicity by visual scoring of CPE; type: functional, organism-based; settings: Enterovirus B
[20] = test system: Coxsackievirus B4; experiment: Antiviral activity against coxsackievirus B4 infected in human HeLa cells assessed as inhibition of virus induced cytopathicity after 2 to 4 days by MTS assay; type: functional, organism-based; settings: Enterovirus B
[21] = test system: Respiratory syncytial virus; experiment: Antiviral activity against Respiratory syncytial virus infected in human HeLa cells assessed as inhibition of virus induced cytopathicity by visual scoring of CPE; type: functional, organism-based
[22] = test system: Respiratory syncytial virus; experiment: Antiviral activity against Respiratory syncytial virus infected in human HeLa cells assessed as inhibition of virus induced cytopathicity after 2 to 4 days by MTS assay; type: functional, organism-based
[23] = test system: MDCK; experiment: Cytotoxicity against MDCK cells assessed as cell viability by MTS assay; type: cell-based, Canis lupus familiaris; settings: dog, mdck; how it was run: as §1
[24] = Cytotoxicity against MDCK cells assessed as altered cell morphology; type: cell-based, Canis lupus familiaris; settings: dog; how it was run: as §2
[25] = test system: Influenza A virus; experiment: Antiviral activity against Influenza A H3N2 virus subtype infected in MDCK cells assessed as inhibition of virus induced cytopathicity by visual scoring of CPE; type: functional, organism-based
[26] = test system: Influenza A virus; experiment: Antiviral activity against Influenza A H3N2 virus subtype infected in MDCK cells assessed as inhibition of virus induced cytopathicity after 2 to 4 days by MTS assay; type: functional, organism-based
[27] = test system: Influenza B virus; experiment: Antiviral activity against Influenza B virus infected in MDCK cells assessed as inhibition of virus induced cytopathicity by visual scoring of CPE; type: functional, organism-based
[28] = test system: Influenza B virus; experiment: Antiviral activity against Influenza B virus infected in MDCK cells assessed as inhibition of virus induced cytopathicity after 2 to 4 days by MTS assay; type: functional, organism-based
[29] = Cytotoxicity against african green monkey Vero cells assessed as altered cell morphology; type: cell-based; settings: chlorocebus sabaeus; how it was run: as §2
[30] = test system: Human respirovirus 3; experiment: Antiviral activity against parainfluenza-3 virus infected in african green monkey Vero cells assessed as inhibition of virus induced cytopathicity after 2 to 4 days by MTS assay; type: functional, organism-based; settings: Human respirovirus 3, Vero
[31] = test system: Mammalian orthoreovirus 1; experiment: Antiviral activity against Reovirus 1 virus infected in african green monkey Vero cells assessed as inhibition of virus induced cytopathicity after 2 to 4 days by MTS assay; type: functional, organism-based; settings: Mammalian orthoreovirus 1, Vero
[32] = test system: Sindbis virus; experiment: Antiviral activity against Sindbis virus infected in african green monkey Vero cells assessed as inhibition of virus induced cytopathicity after 2 to 4 days by MTS assay; type: functional, organism-based
[33] = test system: Coxsackievirus B4; experiment: Antiviral activity against Coxsackie virus B4 infected in african green monkey Vero cells assessed as inhibition of virus induced cytopathicity after 2 to 4 days by MTS assay; type: functional, organism-based; settings: Enterovirus B
[34] = test system: Punta Toro virus; experiment: Antiviral activity against Punta Toro virus infected in african green monkey Vero cells assessed as inhibition of virus induced cytopathicity after 2 to 4 days by MTS assay; type: functional, organism-based

CCCCCCCCCCCCCCCC(=O)n1c(-c2ccc(S(=O)(=O)O)cc2)nc2ccccc21
12.5 µg/mL: MBC [2] | MBC [3]
6.25 µg/mL: MBC [1]
> 50 µg/mL: MFC [4] | MFC [5]
> 100 µg/mL: CC50 ([6]; crfk) | EC50 [7] | EC50 [8] | MCC [9] | EC50 [10] | EC50 [11] | EC50 [12] | EC50 [13] | EC50 [14] | CC50 [15] | MCC [16] | EC50 [17] | EC50 [18] | EC50 [19] | EC50 [20] | EC50 [21] | EC50 [22] | CC50 [23] | MCC [24] | EC50 [25] | EC50 [26] | EC50 [27] | EC50 [28] | MCC [29] | EC50 [30] | EC50 [31] | EC50 [32] | EC50 [33] | EC50 [34]

CCCCC(=O)n1c(-c2ccc(S(=O)(=O)O)cc2)nc2ccccc21
6.25 µg/mL: MBC [1] | MBC [2] | MBC [3]
> 50 µg/mL: MFC [5]
> 100 µg/mL: CC50 ([6]; crfk) | EC50 [7] | EC50 [8] | MCC [9] | EC50 [10] | EC50 [11] | EC50 [12] | EC50 [13] | EC50 [14] | CC50 [15] | MCC [16] | EC50 [17] | EC50 [18] | EC50 [19] | EC50 [20] | EC50 [21] | EC50 [22] | CC50 [23] | MCC [24] | EC50 [25] | EC50 [26] | EC50 [27] | EC50 [28] | MCC [29] | EC50 [30] | EC50 [31] | EC50 [32] | EC50 [33] | EC50 [34]
12.5 µg/mL: MFC [4]

CCCCCCCC/C=C/CCCCCCCC(=O)n1c(-c2ccc(S(=O)(=O)O)cc2)nc2ccccc21
12.5 µg/mL: MBC [1]
> 100 µg/mL: CC50 ([6]; crfk) | EC50 [7] | EC50 [8] | MCC [9] | EC50 [10] | EC50 [11] | EC50 [12] | EC50 [13] | EC50 [14] | CC50 [15] | MCC [16] | EC50 [17] | EC50 [18] | EC50 [19] | EC50 [20] | EC50 [21] | EC50 [22] | CC50 [23] | MCC [24] | EC50 [25] | EC50 [26] | EC50 [27] | EC50 [28] | MCC [29] | EC50 [30] | EC50 [31] | EC50 [32] | EC50 [33] | EC50 [34]
3.12 µg/mL: MBC [3]
50 µg/mL: MBC [2] | MFC [4]
> 50 µg/mL: MFC [5]

Cc1ccc(S(=O)(=O)n2c(-c3ccc(S(=O)(=O)O)cc3)nc3ccccc32)cc1
> 100 µg/mL: CC50 ([6]; crfk) | EC50 [7] | EC50 [8] | MCC [9] | EC50 [10] | EC50 [11] | EC50 [12] | EC50 [13] | EC50 [14] | CC50 [15] | MCC [16] | EC50 [17] | EC50 [18] | EC50 [19] | EC50 [20] | EC50 [21] | EC50 [22] | CC50 [23] | MCC [24] | EC50 [25] | EC50 [26] | EC50 [27] | EC50 [28] | MCC [29] | EC50 [30] | EC50 [33] | EC50 [34]
12.5 µg/mL: MBC [2] | MBC [3]
> 50 µg/mL: MFC [5]
6.25 µg/mL: MBC [1]
50 µg/mL: MFC [4]
100 µg/mL: EC50 [31]
> 250 µg/mL: EC50 [32]

O=c1[nH]c(=O)n([C@H]2C[C@H](O)[C@@H](CO)O2)cc1/C=C/Br [BRIVUDINE]
> 250 µg/mL: MCC [9] | EC50 [14]
112 µg/mL: EC50 [12]

Nc1ccn(C[C@@H](CO)OCP(=O)(O)O)c(=O)n1.O.O [CIDOFOVIR]
0.4 µg/mL: EC50 [10]
> 250 µg/mL: MCC [9] | EC50 [12] | EC50 [14]
0.2 µg/mL: EC50 [11]

Nc1nc2c(ncn2COC(CO)CO)c(=O)[nH]1 [GANCICLOVIR]
0.03 µg/mL: EC50 [10] | EC50 [11]
58 µg/mL: EC50 [14]
> 100 µg/mL: CC50 ([6]; CRFK cells, read-out: CC50) | EC50 [7] | MCC [9]
1.7 µg/mL: EC50 [8]
